Experimental data: ChEMBL document CHEMBL1134393, “Synthesis and biological activity of analogues of the antidiabetic/antiobesity agent 3-guanidinopropionic acid: discovery of a novel aminoguanidinoacetic acid antidiabetic agent” (2001)

Test system: not listed separately
Assay: In vivo blood glucose was determined in obese, hyperglycemic, hyperinsulinemic, insulin-resistant […] after a dose of 500 mg/kg for 4 days
Assay type: functional, Mus musculus
Summary of the method: (§1)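 KKAy mice (KK female × Ay male cross) allocated to treatment or control groups (n = 6) after pretest glucose. Compound given in food, equivalent to 500 mg/kg per day for 4 days. Nonfasting blood drawn from the retroorbital sinus; glucose measured by autoanalyzer. Result expressed as treated/control glucose ratio (T/C). Wilcoxon rank sum test applied when T/C < 0.80.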

Row | SMILES | MISS T/C
1 | N=C(N)NCCC(=O)O [OMPENACLID] | 0.52

Biological target: Sodium- and chloride-dependent creatine transporter 1 (Rattus norvegicus) (UniProt P28570)
Assay: In vitro [14C]- creatine uptake (1 mM) was determined in rat A10 smooth muscle cells at a concentration of (1 mM)

Row | SMILES | Inhibition [%]
2 | CN(CC(=O)O)C(=N)N [CREATINE] | 92

Test system: A10
Assay: (§2) In vitro [14C]- creatine uptake (1 mM) was determined in rat A10 smooth muscle cells at a concentration of (1 mM)
Assay type: functional
Summary of the method: (§3)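 Rat A10 smooth muscle cells grown in DMEM with 10% FBS and used in log-phase growth. Cells washed, then incubated at 37 °C in Hanks buffer (pH 7.4, 10 mM Hepes, 20 mM glucose, 0.2% fatty-acid-free BSA) with [14C]creatine (1 mM) plus test compound (1 mM) for 30–120 min. Ice-cold washes, NaOH lysis, scintillation counting. Uptake normalised to medium specific activity and extract protein; reported as % inhibition.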

Row | SMILES | Inhibition [%]
3 | N=C(N)NCCC(=O)O [OMPENACLID] | 97

Organism: Rattus norvegicus
Assay: as §2
Assay type: functional
Summary of the method: as §3

Row | SMILES | Inhibition [%]
4 | N=C(N)NNCC(=O)O | 36

Biological target: Creatine kinase M-type (Oryctolagus cuniculus) (UniProt P00563)
Sequence (P00563 whole entry, looked up): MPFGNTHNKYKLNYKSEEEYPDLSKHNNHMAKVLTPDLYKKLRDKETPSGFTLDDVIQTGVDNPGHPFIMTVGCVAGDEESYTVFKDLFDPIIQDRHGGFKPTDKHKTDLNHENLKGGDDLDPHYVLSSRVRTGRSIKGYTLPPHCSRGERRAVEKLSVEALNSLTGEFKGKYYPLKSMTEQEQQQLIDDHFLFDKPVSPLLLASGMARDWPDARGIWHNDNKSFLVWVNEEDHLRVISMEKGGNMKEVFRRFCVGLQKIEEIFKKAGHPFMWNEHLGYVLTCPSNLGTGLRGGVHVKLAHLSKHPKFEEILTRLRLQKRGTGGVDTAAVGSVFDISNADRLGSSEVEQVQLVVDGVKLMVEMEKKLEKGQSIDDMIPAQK
Assay: In vitro kinase activity (phosphorylation) of creatine kinase was determined

Row | SMILES | Activity
5 | CN(CC(=O)O)C(=N)N [CREATINE] | 100
6 | N=C(N)NCCC(=O)O [OMPENACLID] | 5
7 | N=C(N)NNCC(=O)O | 0.5

Test system: not listed separately
Assay: In vivo blood glucose was determined in obese, hyperglycemic, hyperinsulinemic, insulin-resistant KKAy mice after a dose of 500 mg/kg for 4 days
Assay type: functional, Mus musculus
Summary of the method: as §1

Row | SMILES | MISS T/C
8 | CN(CCC(=O)O)C(=N)N | 1.02
9 | N/C(=N/CCC(=O)O)N[N+](=O)[O-] | 0.84
10 | O=C(O)CCNc1ncccn1 | 1.01
11 | N=C(N)N[C@H]1CCC[C@H]1C(=O)O | 0.97
12 | N=C(N)N[C@H]1CCCC[C@H]1C(=O)O | 0.92
13 | Nc1cccc(CC(=O)O)n1 | 1.08
14 | N=C(N)Nc1ccc(C(=O)O)cc1 [4-GUANIDINO-BENZOIC ACID] | 0.8
15 | CCCCCCN=C(N)NCCC(=O)O | 0.85
16 | CCOC(=O)CCN=C(N)N.Cl | 0.87
17 | N#CN/C(N)=N\CCC(=O)O | 0.92
18 | N=C(N)c1ccc(CC(=O)O)[nH]1 | 1.1
19 | CC(=O)NC(=N)NCCC(=O)O | 0.88
20 | N=C(N)NC(CC(=O)O)c1ccccc1 (stereo unspecified) | 0.95
21 | N=C(N)SCCC(=O)O | 0.53
22 | Nc1cccc[n+]1CCC(=O)[O-] | 1.07
23 | O=C(O)CCNc1[nH]cnc2ncnc1-2 | 0.85
24 | Cl.N=C(N)CCCC(=O)O | 0.93
25 | Cl.N=C(N)CSCC(=O)O | 0.92
26 | Nc1ccc[n+](CC(=O)O)c1.[Cl-] | 0.94
27 | N=C(N)N1CCCC(C(=O)O)C1 (stereo unspecified) | 1
28 | O=C(O)CCNC1=NCCS1 | 0.85
29 | O=C(O)CCn1ccnc1 | 0.81
30 | CC(=N)NCCC(=O)O | 0.77
31 | N=C(N)NCCc1nnn[nH]1 | 0.94
32 | Cl.N=C(N)NCCC(=O)NO | 1.05

Row | SMILES | MISS T/C
33 | N=C(N)NCC(S)C(=O)O (stereo unspecified) | 0.83
34 | Cl.NC(N)=NC[C@@H](N)C(=O)O | 0.92
35 | CC(CN=C(N)N)C(=O)O (stereo unspecified) | 0.86
36 | Nc1ncnc2nn(CCC(=O)O)cc12 | 1.08
37 | N/C(S)=N/CCC(=O)O | 0.99
38 | Cl.N=C(N)SCC(=O)O | 0.86
39 | CSC(=N)NCCC(=O)O | 1.1
40 | O=C(O)CCNc1nccs1 | 0.99
41 | C/N=C(\N)NCCC(=O)O | 1.02
42 | C/N=C(\NC)SCCC(=O)O.Cl | 1.06
43 | Cl.NC(=O)CCN=C(N)N | 0.96
44 | O=C(O)Cc1c[nH]cn1 [IMIDAZOLE ACETIC ACID] | 0.68
45 | O=C(O)CCNC1=NCCN1 | 0.97
46 | COC(=O)NC(=N)NCCC(=O)O | 0.88
47 | N=C(N)NCCP(=O)(O)O | 0.81
48 | Cl.N=C(N)S/C=C\C(=O)O | 0.95
49 | NC(N)=NC[C@H](N)C(=O)O | 0.35
50 | NC(=O)NCCC(=O)O | 1.06
51 | CC(CC(=O)O)N=C(N)N (stereo unspecified) | 0.77
52 | CN(C)C(=N)SCCC(=O)O.Cl | 1.08
53 | N=C(N)NCCCC(=O)O | 0.8
54 | Cl.N=C(N)SCCCC(=O)O | 0.87
55 | O=C(O)CCNc1nc2ccccc2s1 | 0.87
56 | O=C(O)CCNc1ccccn1 | 0.2
57 | N=C(N)NCCS(=O)(=O)O | 0.91

Row | SMILES | MISS T/C
58 | CNC(CN=C(N)N)C(=O)O.Cl.Cl (stereo unspecified) | 0.96
59 | Nc1ncnc2c1cnn2CCC(=O)O | 1.27
60 | CCc1cc(O)nc(NCCC(=O)O)n1 | 0.96
61 | N=C(N)c1ccccc1NCCC(=O)O | 0.73
62 | N[C@@H](Cc1c[nH]cn1)C(=O)O [HISTIDINE] | 0.8
63 | N=C(N)NOCC(=O)O | 0.83
64 | Cl.N=C(N)NC/C(=N/O)C(=O)O | 0.97
65 | CCCCCC(CN=C(N)N)C(=O)O (stereo unspecified) | 0.79
66 | N=C(N)NCCC[C@H](N)C(=O)O [ARGININE] | 1.02
67 | N=C(N)S/C=C\C(=O)O [ZAPA] | 0.68
68 | N=C(N)c1cccn1CCC(=O)O | 0.93
69 | N=C(N)N[C@H]1CCC[C@@H]1C(=O)O | 0.9
70 | N=C(N)NCC(Cc1ccccc1)C(=O)O (stereo unspecified) | 0.93
71 | O=C(O)CCNc1nc2ccccc2[nH]1 | 0.95
72 | N=C(N)NNCC(=O)O | 0.61
73 | CCCCCC(CC(=O)O)N=C(N)N (stereo unspecified) | 0.88
74 | N=C(N)N[C@H]1CCCC[C@@H]1C(=O)O | 0.93
75 | N=C(N)N1CCCCC1CC(=O)O (stereo unspecified) | 0.91
76 | N=C(N)NCC(O)C(=O)O (stereo unspecified) | 1.1
77 | Cl.Cl.N/C(=N\CCC(=O)O)c1ccccc1N | 0.92
78 | O=C(O)CCn1cccn1 | 1.11
79 | N=C(N)NCCc1c[nH]c(S)n1 | 0.8
80 | N=C(N)NCC(=O)O [GUANIDINO ACETATE] | 0.62
81 | C/N=C(\N)SCCC(=O)O.Cl | 0.59
